A selection: hits, their analogues and other compounds. The true share with any hit is near 2%.
EBI2 antag = blocks human EBI2 receptor beta-arrestin signaling; P32249; EBI2 beta-arrestin recruitment, luminescence, 7a,25-OHC stimulated; inhibition, % at 5 µM; 360,000 compounds, 0.81% hits; in the data active = inhibition above about 38%;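 note: enzyme fragment complementation signal reports receptor beta-arrestin coupling in cells; 0% = agonist plus DMSO wells and 100% = wells without agonist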
APJ ag = APJ receptor agonism. CHO-K1 APJ PathHunter beta-arrestin, luminescence; 0% DMSO wells, 100% apelin. activation, % at 20 µM. 330,000 compounds, 0.11% hits;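 active = activation more than six SD over the plate average, tested at 20 µM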;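 note: 0% = DMSO alone and 100% = apelin-13 at 10 nM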
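Assay system: engineered CHO-K1 APJ arrestin reporter cells; Amount: 1000 CHO-K1 reporter cells seeded per well; Dosing: one dose, 20 µM compound, 1% DMSO; Times: compound stimulation 90 min at 25 °C, detection 60 min; Measured by: luminescent beta-gal fragment complementation, chemiluminescent substrate; Read-out: APJ–arrestin association signal; Controls: DMSO vs Apelin-13 10 nM.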
CXCR6 block = CXCR6 (human) receptor inhibition; O00574; CHO-K1 PathHunter CXCR6 beta-arrestin, luminescence; AID 602244; 360,000 compounds, 0.36% hits; inhibition, % at 20 µM; in the data active = inhibition above about 34%, passing the limit was not always enough;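 note: antagonist mode with CXCL16 agonist at 10 nM final; 0% = 10 nM CXCL16 with DMSO and 100% = unstimulated wells without agonist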
GAA850 FXN act = activators of GAA850 frataxin (FXN) promoter; HEK293 lucGAA850 FXN promoter luciferase reporter, 24 h; percent of 10 µM SAHA response; activation, % at 6 µM; 360,000 compounds, 0.56% hits;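 active = activation above the average of all compounds screened plus 3 SD, cutoff fixed separately per campaign, cut at about 7.5% in these data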;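 note: 0% = DMSO wells and 100% = 10 µM SAHA wells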
APJ antagonist = blocks the human apelin receptor APJ. P35414. CHO-K1 APJ beta-arrestin complementation, luminescence. inhibition, % at 20 µM. 330,000 compounds, 0.32% hits;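 active = inhibition above about 40% at 20 µM, limit read from the data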;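 note: cells challenged with 10 nM apelin-13 agonist together with compound; plate controls were apelin-13 plus DMSO wells for no effect and DMSO wells lacking apelin-13 for full effect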
CCR6 antag = blocks CCL20-driven beta-arrestin recruitment at human CCR6 | 340,000 compounds, 0.49% hits | inhibition, % at 20 µM | CHO-K1 CCR6 PathHunter beta-arrestin, luminescence, CCL20-stimulated;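 active = compounds whose inhibition of the agonist-driven luminescence signal at 20 µM reaches about 50%, limit read from the data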;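 note: cells stimulated with CCL20 at 14 nM final; plate controls were DMSO with CCL20 for no effect and DMSO without agonist for full effect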
Target sequence (P51684 whole entry, looked up): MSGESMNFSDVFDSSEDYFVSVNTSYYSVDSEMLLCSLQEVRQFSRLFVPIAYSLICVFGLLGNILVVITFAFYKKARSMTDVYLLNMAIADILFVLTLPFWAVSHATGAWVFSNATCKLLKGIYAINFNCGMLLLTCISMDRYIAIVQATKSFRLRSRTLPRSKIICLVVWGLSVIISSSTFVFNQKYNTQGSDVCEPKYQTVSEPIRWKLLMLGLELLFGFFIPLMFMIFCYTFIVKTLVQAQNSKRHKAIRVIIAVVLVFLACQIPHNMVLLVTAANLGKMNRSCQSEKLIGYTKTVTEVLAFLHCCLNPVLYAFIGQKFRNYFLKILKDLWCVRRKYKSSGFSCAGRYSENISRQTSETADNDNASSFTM
EBI2 antag conf = confirmation of human EBI2 receptor antagonists. shares compounds with EBI2 antag. EBI2 beta-arrestin luminescence, 7a,25-OHC antagonism. inhibition, % at 5 µM. 2,400 compounds, 29% hits;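 active = inhibition of at least 50%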
EBI2 agonist = activates EBI2, counter-screen for EBI2 antagonists; shares compounds with EBI2 antag; EBI2-expressing cells, agonist mode, luminescence, 60 min; 0% vehicle, 100% 7α,25-dihydroxycholesterol control; activation, % at 5 µM; 2,400 tested, under 10 active; AID 652000;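 active = activation of at least 50%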
bGal counter = counter-screen for EBI2 antagonists: E. coli beta-galactosidase inhibition; shares compounds with EBI2 antag; inhibition, % at 5 µM; 2,400 compounds, 1% hits; purified beta-galactosidase, luminescent Galacton Star, 15 min;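 active = replicate-average signal at least 3 plate SD below neutral wells, shown as high inhibition, flagging enzyme-inhibiting false positives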;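 note: 0% = DMSO wells with enzyme and 100% = wells lacking enzyme; higher means stronger loss of beta-gal luminescence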
The depositor's hits bear a star; . = not tested or not shown.

SMILES	EBI2 antag	APJ ag	CXCR6 block	GAA850 FXN act	APJ antagonist	CCR6 antag	EBI2 antag conf	EBI2 agonist	bGal counter
CCCOc1ccc(/C=C/C(=O)N2CCOCC2)cc1	-12	3	4	2	-16	4	.	.	.
CCOc1ccc2nc(COC(=O)c3ccncc3)c(C(=O)c3ccccc3)[n+]([O-])c2c1	45*	-3	2	-1	12	9	16	-2	-7
COc1cc(/C=C2\SC(=S)N(N3CCOCC3)C2=O)cc(OC)c1OC	8	-1	1	0	11	12	.	.	.
Cc1ccc(/C=C/C(=O)N2CCCN(C(=O)/C=C/c3ccc(C)cc3)CC2)cc1	94*	0	-14	1	-5	-8	82*	1	-1
CCC(=O)N1CCCC(C)(C(=O)Nc2nccc3cccnc23)C1 (centres undefined)	-7	.	0	1	.	.	.	.	.
CCSc1nnc(NC(=O)c2cnccn2)s1	.	-1	.	.	5	3	.	.	.
CCN(CC)c1ccc(/C=N/NC(=O)Nc2ccccc2)cc1	40*	-5	-5	3	9	0	52*	0	-10
CCOC(=O)C1CCN(C(=O)c2cc3c(ccc4ccccc43)o2)CC1	78*	-5	-5	4	13	35	64*	-1	-11
COc1cc(-c2nnc(SCc3ccccc3Cl)o2)cc(OC)c1OC	36	-3	5	-1	28	18	.	.	.
Cc1ccc(OCC(=O)N2CCN(C(=O)c3cccc(F)c3)CC2)cc1	84*	-2	2	-3	9	2	49	2	5
CCCCCCCCN1C(=O)[C@H](CC(=O)N2CCN(C(=O)C3CC3)CC2)C[C@@]2(C(=O)OC)CC(C)(C)CC=C12	11	.	.	.	.	.	.	.	.
CCCCc1ccc(NC(=O)CSc2nc(=O)n(CCN(CC)CC)c3c2CCCC3)cc1	51*	1	8	0	27	13	20	1	3
Cc1nc(CS(=O)(=O)c2ccc(Cl)cc2)cc(Sc2ccc(Cl)cc2)n1	73*	-5	-1	0	0	1	62*	0	11
Nc1ccccc1N=Cc1ccc(-c2cccc(Cl)c2)o1	42*	9	25	2	-8	11	33	-1	-8
COc1ccc(CN(CCC(c2ccc(F)cc2)C2CCOC(C)(C)C2)C(=O)c2ccco2)cc1 (centres undefined)	-4	1	-2	-5	-5	4	.	.	.
Cc1ccc(C2=NNC(=O)C(c3ccc(Cl)cc3)C2)cc1 (centres undefined)	53*	0	4	1	-11	18	40	0	9
Cn1c(N)c(S(=O)(=O)N2CCN(c3ccccc3F)CC2)c(=O)n(C)c1=O	-6	-5	7	2	-14	7	.	.	.
COC(=O)c1ccc2nc(-c3ccco3)c(Cc3ccccc3)n2c1	19	.	5	.	.	.	.	.	.
O=C1C=C(c2ccc(O)cc2)C[C@@H](c2ccc(Cl)cc2)C1	15	-3	-10	1	-6	21	.	.	.
N/C(Cc1ccc(Cl)cc1)=N\OC(=O)c1ccc2ccccc2c1	48*	16	-8	1	-34	-6	16	2	6
Cc1ccc(S(=O)(=O)N2C[C@H]3C(=O)C[C@@H](c4ccccc4C)N(S(=O)(=O)c4ccc(C)cc4)[C@H]3C[C@H]2c2ccccc2)cc1	3	.	8	.	.	.	.	.	.
CCc1nc2ccc(C(=O)Nc3cc(-c4ccccc4)ccc3OC)cn2c1N(C)Cc1ccc(OC)cc1	45*	.	13	4	.	.	0	0	-6
COc1ccccc1-c1cc(NC=O)c2ncc(-c3cccc(C(=O)N(C)C)c3)n2c1	75*	.	-5	-2	.	.	40	0	8

Screening results: PubChem BioAssay, several laboratories
